Published values pooled from the literature.
Each line is one published result; the experiments were not run side by side.
SGK2: Serine/threonine-protein kinase Sgk2 (SGK2, Homo sapiens, UniProt Q9HBY8)
CDK1: Cyclin-dependent kinase 1 (CDK1, Homo sapiens, UniProt P06493)
CDK9: Cyclin-dependent kinase 9 (CDK9, Homo sapiens, UniProt P50750)

C#Cc1cc(-c2cc(Nc3nc(N[C@@H](C)c4ccc(F)cn4)ncc3Cl)n[nH]2)ccc1C=O — inhibition (SGK2; enzyme activity, inhibitor; 0.2 µM): 4.48%
NC/C(=C\F)COc1cccc(Cn2c(=S)[nH]c(=O)c3[nH]cnc32)c1 — remaining activity (Myeloperoxidase (Mus musculus, UniProt P11247); enzyme activity, inhibitor; 10 µM): -4.18%
C1=C/COCc2cc(ccc2OCCN2CCCC2)Nc2nccc(n2)-c2cccc(c2)COC/1 — remaining signal (Dual specificity mitogen-activated protein kinase kinase 7 (MAP2K7, Homo sapiens, UniProt O14733); cell-free assay; 0.1 µM): 73%
C[C@H]1CN(CC2CCN(c3ccc(C4CCC(=O)NC4=O)cc3F)CC2)CC[C@H]1NS(=O)(=O)c1ccc(Nc2ncc(C(F)(F)F)c(N3CCC[C@](C)(O)C3)n2)c(F)c1 (stereo partly shown) — Dmax (CDK1; protein level, degrader, western blot; TOV21G): 40%
COc1ccc2oc(-c3ccc4nc(N)oc4c3)c/c(=N\c3ccccc3NC(=O)CCN)c2c1 — remaining binding (5'-AMP-activated protein kinase catalytic subunit alpha-2 (PRKAA2, Homo sapiens, UniProt P54646); binding; 1 µM): 103%
CC(C)(C)c1cnc(CSc2cnc(NC(=O)C3CCN(C(=O)CCCCCCCCCCN4Cc5cc6c(cc5C4)C(=O)N(C4CCC(=O)NC4=O)C6=O)CC3)s2)o1 (stereo not shown) — inhibition (CDK9; protein level, degrader, western blot; TC-71; 25 nM): 89.1%
C[C@]1(O)CCCN(c2nc(Nc3ccc(S(=O)(=O)N[C@@H]4CCN(CC5CCN(c6ccc(C7CCC(=O)NC7=O)cc6F)CC5)C[C@H]4F)cc3F)ncc2C(F)(F)F)C1 (stereo partly shown) — Dmax (CDK1; protein level, degrader, western blot; TOV21G): 26%
Cc1cc2c(C(N)=O)c(N)n(-c3c(C)ccc(O)c3C)c2nc1C — inhibition (Proto-oncogene tyrosine-protein kinase Src (SRC, Homo sapiens, UniProt P12931); enzyme activity, inhibitor, TR-FRET; 10 µM): 101%
CCCCC(=O)Nc1ccc(-c2ccc3ncn(CCC)c(=O)c3c2)cn1 — remaining binding (SGK2; binding, competition with immobilised ligand; 0.5 µM): 100%
CC(C)(C)c1cnc(CSc2cnc(NC(=O)C3CCN(C(=O)CCCCCN4Cc5cc6c(cc5C4)C(=O)N(C4CCC(=O)NC4=O)C6=O)CC3)s2)o1 (stereo not shown) — inhibition (CDK9; protein level, degrader, western blot; TC-71; 25 nM): 93.4%
C[C@]1(O)CCCN(c2nc(Nc3ccc(S(=O)(=O)N[C@H]4CC[C@H](CN5CCN(c6ccc(C7CCC(=O)NC7=O)c(F)c6)CC5)CC4)cc3F)ncc2C(F)(F)F)C1 (stereo partly shown) — Dmax (CDK1; protein level, degrader, western blot; TOV21G): 73%
CC(C)(C)c1cnc(CSc2cnc(NC(=O)C3CCN(C(=O)CCCCCCCCCN4Cc5cc6c(cc5C4)C(=O)N(C4CCC(=O)NC4=O)C6=O)CC3)s2)o1 (stereo not shown) — inhibition (CDK9; protein level, degrader, western blot; TC-71; 25 nM): 91.8%
CCN(CC)CCNC(=O)c1ccc(NCN2C(=O)NC(c3ccccc3)(c3ccccc3)C2=O)cc1 — inhibition (Mitogen-activated protein kinase 3 (MAPK3, Homo sapiens, UniProt P27361); enzyme activity, inhibitor, ADP detection; 10 µM): 43.6%
